Like-named read-outs stand apart in the source and are kept apart here.
Tests used:
[1] = Steady-state plasma pharmacokinetics, phase I trial; assay type: in vivo, human; conditions: for Mean peak plasma level: steady state; for AUC: po
How it was run: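 Liposarcoma patients took oral test compound twice daily with food. On day 8 of cycle 1, EDTA blood was drawn predose and 0.5–8 h post-dose, iced, spun within 1 h and stored as plasma at ≤ –20 °C. Parent and active metabolite were extracted by protein precipitation/organic extraction (reserpine internal standard) and quantified by LC–MS/MS in positive-ion MRM. Non-compartmental Cmax/Tmax; linear/log trapezoidal AUC.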

[2] = system: liposarcoma; conditions: cited from earlier work
[3] = system: HIV; conditions: cited from earlier work
[4] = system: liposarcoma xenograft; conditions: murine liposarcoma xenograft; cited from earlier work
[5] = system: liposarcoma; conditions: cited from earlier work; remark: listed apart in the source
[6] = system: SREBP-1; conditions: in the absence of increased gene expression; cited from earlier work
[7] = system: liposarcoma; test: Tumor response by RECIST in subjects with liposarcoma; assay type: in vivo, human
[8] = RECIST, 20 subjects, all dose levels

Cc1c(O)cccc1C(=O)N[C@@H](CSc1ccccc1)[C@H](O)CN1C[C@H]2CCCC[C@H]2C[C@H]1C(=O)NC(C)(C)CO [M8]
time to peak plasma concentration ([1]; 3,000 mg nelfinavir twice daily): 4 to 6 h
time to peak plasma concentration ([1]; 4,250 mg nelfinavir twice daily): 2 h
anticancer activity relative to parent molecule [2]: comparable to its parent molecule
activity in suppressing HIV replication relative to parent drug [3]: as pharmacologically active as the parent drug

Cc1c(O)cccc1C(=O)N[C@@H](CSc1ccccc1)[C@H](O)CN1C[C@H]2CCCC[C@H]2C[C@H]1C(=O)NC(C)(C)C [nelfinavir]
effect on tumor growth [4]: inhibition of tumor growth
Mean peak plasma level ([1]; Level 4, 3,000 mg twice daily oral, six subjects): 7.3 mg/L
Mean peak plasma level ([1]; Level 5, 4,250 mg twice daily oral, three subjects): 6.3 mg/L
Tmax ([1]; human, plasma, oral, 4250 mg twice daily): 2 h
AUC ([1]; human, plasma, 3000 mg twice daily): 60900 ng·h/mL
AUC ([1]; human, plasma, 4250 mg twice daily): 37700 ng·h/mL
potency rank among HIV PIs in clonogenic assays [5]: most potent HIV PI identified
precursor SREBP-1 protein expression [6]: dose-dependent increase
subjects with CT partial response (PR) [7, 8]: 1
subjects with progressive disease at initial evaluation [7, 8]: 13
subjects with reduction in tumor size, but less than a PR [7, 8]: 1
clinical benefit (complete response, PR, plus SD) ([7]; of 20 subjects): 30%
subjects with clinical benefit (complete response, PR, plus SD) ([7]; of 20 subjects): 6
range where anticancer activity was demonstrated in vitro [2]: 5 to 10 µM
Acute toxicity count: Blood/bone marrow, Hemoglobin (Course 1, Grade 1): 3
Acute toxicity count: Blood/bone marrow, Leukocytes (total WBC) (Course 1, Grade 1): 2
Acute toxicity count: Blood/bone marrow, Other (Course 1, Grade 1): 1
Acute toxicity count: Blood/bone marrow, Platelets (Course 1, Grade 1): 1
Acute toxicity count: Cardiac arrhythmia ventricular arrhythmia (Course 1, Grade 1): 1
Acute toxicity count: Laboratory, Bicarbonate, serum-low (Course 1, Grade 1): 1
Acute toxicity count: Laboratory, Cholesterol, serum-high (Course 1, Grade 1): 2
Acute toxicity count: Laboratory, Glucose, serum-high (Course 1, Grade 1): 1
Acute toxicity count: Laboratory, Potassium, serum-low (Course 1, Grade 1): 2
Acute toxicity count: Laboratory, Triglyceride, serum-high (Course 1, Grade 1): 2
Acute toxicity count: Blood/bone marrow, Hemoglobin (Course 1, Grade 2): 1
Acute toxicity count: Blood/bone marrow, Lymphopenia (Course 1, Grade 2): 1
Acute toxicity count: Laboratory, Glucose, serum-high (Course 1, Grade 2): 1
Acute toxicity count: Laboratory, Lipase (Course 1, Grade 3): 1
Acute toxicity count: Blood/bone marrow, Hemoglobin (Subsequent courses, Grade 1): 2
Acute toxicity count: Blood/bone marrow, Lymphopenia (Subsequent courses, Grade 1): 1
Acute toxicity count: Blood/bone marrow, Platelets (Subsequent courses, Grade 1): 1
Acute toxicity count: Blood/bone marrow, Hemoglobin (Subsequent courses, Grade 2): 2
Acute toxicity count: Blood/bone marrow, Neutrophils (Subsequent courses, Grade 2): 1
Acute toxicity count: Blood/bone marrow, Leukocytes (total WBC) (human, in vivo): 1
Acute toxicity count: Constitutional, Fatigue (human, in vivo): 1
Acute toxicity count: Constitutional, Weight loss (human, in vivo): 1
Acute toxicity count: Dermatology/skin, Other (human, in vivo): 1
Acute toxicity count: Dermatology/skin, Rash/desquamation (human, in vivo): 1
Acute toxicity count: Gastrointestinal, Anorexia (human, in vivo): 1
Acute toxicity count: Gastrointestinal, Diarrhea (human, in vivo): 7
Acute toxicity count: Gastrointestinal, Nausea (human, in vivo): 1
Acute toxicity count: Gastrointestinal, Vomiting (human, in vivo): 1
Acute toxicity count: Laboratory, ALT, SGPT (human, in vivo): 1
Acute toxicity count: Laboratory, AST, SGOT (human, in vivo): 1
Acute toxicity count: Laboratory, Alkaline phosphatase (human, in vivo): 2
Acute toxicity count: Laboratory, Glucose, serum-high (human, in vivo): 3
Acute toxicity count: Laboratory, Potassium, serum-low (human, in vivo): 1
Acute toxicity count: Laboratory, Triglyceride, serum-high (human, in vivo): 2
Acute toxicity count: Neurology dizziness (human, in vivo): 1
Acute toxicity count: Pain (human, in vivo): 2
Acute toxicity count: Pulmonary dyspnea (human, in vivo): 1
Acute toxicity count: Pulmonary, Hypoxia (human, in vivo): 1
Acute toxicity count: Pulmonary, Other (human, in vivo): 1
Acute toxicity count: Constitutional, Fatigue (human, in vivo, 28 days): 1
Acute toxicity count: Dermatology/skin, Other (human, in vivo, 28 days): 1
Acute toxicity count: Dermatology/skin, Rash/desquamation (human, in vivo, 28 days): 1
Acute toxicity count: Gastrointestinal, Diarrhea (human, in vivo, 28 days): 2
Acute toxicity count: Gastrointestinal, Nausea (human, in vivo, 28 days): 2
Acute toxicity count: Gastrointestinal, Vomiting (human, in vivo, 28 days): 1
Acute toxicity count: Hemorrhage/bleeding (human, in vivo, 28 days): 1
Acute toxicity count: Hepatobiliary/pancreatitis (human, in vivo, 28 days): 1
Acute toxicity count: Laboratory, ALT, SGPT (human, in vivo, 28 days): 3
Acute toxicity count: Laboratory, AST, SGOT (human, in vivo, 28 days): 3
Acute toxicity count: Laboratory, Album, serum-low (human, in vivo, 28 days): 1
Acute toxicity count: Lymphatics/limb edema (human, in vivo, 28 days): 1
MTD (up to dose Level 5 (4,250 mg twice daily)): not reached

From publication PMC3904496 (Cancer chemotherapy and pharmacology, 2012)
